Measured values taken from ChEMBL document CHEMBL4190404, “Synthesis and characterization of amino acid substituted sunitinib analogues for the treatment of AML” (Bioorg Med Chem Lett, 2018).
≈ marks a conversion by molar mass, not a printed value.

Legend:
[1] = tested on: Receptor-type tyrosine-protein kinase FLT3 (Homo sapiens), P36888 [UNDEFINED MUTATION]; assay: Inhibition of FLT3 ITD mutant (unknown origin) using TAMRA-Src- tide as substrate at 12.5 uM after 1 hr by fluorescence polarization assay relative to control
How it was run: (§1)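 FLT3-ITD kinase inhibition by fluorescence polarization IMAP assay; each compound tested at 12.5 and 1.25 μM; percent inhibition, average of two parallel measurements.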

[2] = tested on: Receptor-type tyrosine-protein kinase FLT3 (Homo sapiens), P36888 [UNDEFINED MUTATION]; assay: Inhibition of FLT3 ITD mutant (unknown origin) using TAMRA-Src- tide as substrate at 1.25 uM after 1 hr by fluorescence polarization assay relative to control; how it was run: as §1
[3] = Dissociation constant, pKa of the compound at 25 to 50 uM by UV spectroscopy; assay type: physicochemical
How it was run: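 Carboxyl pKa by automated UV/pH titration with MeOH as co-solvent.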

[4] = Apparent partition coefficient, log P of the compound in n-octanol/aqueous mixture at pH 7.4 after 1 hr by shake flask method; assay type: physicochemical
[5] = n-Octanol-buffer distribution coefficient, log D of the compound at pH 7.4 after 1 hr by shake flask method; assay type: physicochemical
[6] = n-Octanol-buffer distribution coefficient, log D of the compound at pH 5.5 after 1 hr by shake flask method; assay type: physicochemical
[7] = Aqueous solubility in pH 7.4 phosphate buffer at 120 uM after 24 hrs by HPLC method; assay type: physicochemical
[8] = Aqueous solubility in pH 5.5 phosphate buffer at 120 uM after 24 hrs by HPLC method; assay type: physicochemical; details: for solubility at 24 h, 120 µM: phosphate buffer, pH 5.5
[9] = Lipophilicity, chromatographic hydrophobicity index of the compound at pH 7.4 by HPLC method; assay type: physicochemical; details: buffer
How it was run: (§2)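 RP-HPLC with buffer/acetonitrile gradient elution; CHI profile at starting pH 10.5, 7.4, 5.5 and 1.2; values given as average of the compound group.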

[10] = Lipophilicity, chromatographic hydrophobicity index of the compound at pH 5.5 by HPLC method; assay type: physicochemical; details: buffer; how it was run: as §2
[11] = Lipophilicity, chromatographic hydrophobicity index of the compound at pH 1.2 by HPLC method; assay type: physicochemical; details: buffer; how it was run: as §2
[12] = buffer, pH 10.5
[13] = tested on: MV4-11; assay: Antiproliferative activity against human MV4-11 cells after 72 hrs by Celltiter-Glo luminescent cell viability assay; assay type: functional, cell-based; details: MV4-11, 72 h
How it was run: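 MV4-11 leukaemia cells, 72 h proliferation assay, luminescence read-out; IC50 determined from concentration–response.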

Sequence of Receptor-type tyrosine-protein kinase FLT3 (Homo sapiens), P36888 [UNDEFINED MUTATION] (P36888 whole entry, looked up, change not shown): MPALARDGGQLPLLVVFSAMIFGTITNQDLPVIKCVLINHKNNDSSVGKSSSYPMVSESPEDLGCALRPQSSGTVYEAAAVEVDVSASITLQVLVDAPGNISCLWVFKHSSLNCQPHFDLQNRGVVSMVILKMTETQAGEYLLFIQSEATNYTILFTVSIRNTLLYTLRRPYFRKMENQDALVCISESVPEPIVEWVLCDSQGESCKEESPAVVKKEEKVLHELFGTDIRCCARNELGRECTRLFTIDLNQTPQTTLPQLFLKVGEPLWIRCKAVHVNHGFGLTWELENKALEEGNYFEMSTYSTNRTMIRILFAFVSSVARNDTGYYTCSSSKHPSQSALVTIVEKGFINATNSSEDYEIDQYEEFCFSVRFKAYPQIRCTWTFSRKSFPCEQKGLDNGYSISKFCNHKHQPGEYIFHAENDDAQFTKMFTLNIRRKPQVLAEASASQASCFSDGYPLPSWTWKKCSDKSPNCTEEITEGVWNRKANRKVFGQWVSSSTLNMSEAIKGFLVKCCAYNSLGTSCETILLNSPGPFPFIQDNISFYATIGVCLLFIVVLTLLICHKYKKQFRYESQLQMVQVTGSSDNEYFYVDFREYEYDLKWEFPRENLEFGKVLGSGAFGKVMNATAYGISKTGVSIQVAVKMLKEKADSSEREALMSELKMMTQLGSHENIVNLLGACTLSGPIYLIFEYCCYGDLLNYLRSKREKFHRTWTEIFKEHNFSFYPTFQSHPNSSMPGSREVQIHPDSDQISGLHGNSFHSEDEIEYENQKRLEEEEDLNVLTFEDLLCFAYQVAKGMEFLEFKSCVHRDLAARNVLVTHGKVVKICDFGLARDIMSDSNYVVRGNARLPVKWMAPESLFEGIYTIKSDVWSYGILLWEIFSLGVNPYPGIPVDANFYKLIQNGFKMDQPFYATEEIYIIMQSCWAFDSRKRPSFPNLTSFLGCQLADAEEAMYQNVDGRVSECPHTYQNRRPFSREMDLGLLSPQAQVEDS

SMILES	inhibition [1] [%]	inhibition [2] [%]	pKa at up to 50 µM [3]	logD at 1 h [4]	logD at 1 h [5]	logD at 1 h [6]	solubility at 24 h, 120 µM [7] [µM]	solubility at 24 h, 120 µM [8] [µM]	CHI [9]	CHI [10]	CHI [11]	CHI [12]	IC50 [13] [µM]	solubility ([8]; buffer, pH 5.5, 24 h, 120 µM) [µM]
COC(=O)[C@H](Cc1ccccc1)NC(=O)c1c(C)[nH]c(/C=C2\C(=O)Nc3ccc(C(=O)O)cc32)c1C	98.7	85.8	4.61	4.32	1.53	3.38	100 (≈ 48.8 µg/mL)	< 5	52	59	73	49		
COC(=O)CC[C@H](NC(=O)c1c(C)[nH]c(/C=C2\C(=O)Nc3ccc(C(=O)N[C@H](Cc4ccccc4)C(=O)O)cc32)c1C)C(=O)OC	> 100	74.2	3.01	4.07	-0.32	1.58								
COC(=O)CC[C@H](NC(=O)c1c(C)[nH]c(/C=C2\C(=O)Nc3ccc(C(=O)OC)cc32)c1C)C(=O)OC	92.2	87					< 5	< 5	73	73	73	73	0.08	
COC(=O)[C@H](Cc1ccccc1)NC(=O)c1ccc2c(c1)/C(=C/c1[nH]c(C)c(C(=O)N[C@@H](Cc3ccccc3)C(=O)OC)c1C)C(=O)N2	92.3	28.9					< 1	< 1	90	91	92	91	10.9	
COC(=O)CC[C@@H](NC(=O)c1ccc2c(c1)/C(=C/c1[nH]c(C)c(C(=O)O)c1C)C(=O)N2)C(=O)OC	12.1	80.6	5.47											
COC(=O)[C@@H](Cc1ccccc1)NC(=O)c1ccc2c(c1)/C(=C/c1[nH]c(C)c(C(=O)N[C@@H](Cc3ccccc3)C(=O)O)c1C)C(=O)N2	> 100	74.2	3	5.68	1.28	3.18							13	
Cc1[nH]c(/C=C2\C(=O)Nc3ccccc32)c(C)c1CCC(=O)O [ORANTINIB]	> 100	76.7	4.1	4.6	1.3	3.18	≥ 120		47	59	75	42	3.9	5 (≈ 1.55 µg/mL)
CCOC(=O)c1c(C)[nH]c(/C=C2\C(=O)Nc3ccc(C(=O)N[C@@H](Cc4ccccc4)C(=O)O)cc32)c1C	> 100	90.9					20 (≈ 10 µg/mL)	< 5	60	61	86	58		
COC(=O)c1ccc2c(c1)/C(=C/c1[nH]c(C)c(C(=O)N[C@@H](Cc3ccccc3)C(=O)OC)c1C)C(=O)N2	79.3	45.7					< 5	< 1	88	89	89	89	0.5	
COC(=O)[C@H](Cc1ccccc1)NC(=O)c1c(C)[nH]c(/C=C2\C(=O)Nc3ccc(C(=O)N[C@@H](Cc4ccccc4)C(=O)O)cc32)c1C	> 100	94.8					50 (≈ 31.7 µg/mL)	20 (≈ 12.7 µg/mL)	60	60	81	58		
COC(=O)CC[C@H](NC(=O)c1c(C)[nH]c(/C=C2\C(=O)Nc3ccc(C(=O)N[C@@H](Cc4ccccc4)C(=O)OC)cc32)c1C)C(=O)OC	91	57.3					< 1	< 1	78	79	78	77	11.9	
COC(=O)CC[C@H](NC(=O)c1ccc2c(c1)/C(=C/c1[nH]c(C)c(C(=O)N[C@@H](CCC(=O)OC)C(=O)OC)c1C)C(=O)N2)C(=O)OC	80.5	41.9					< 5	< 5	65	65	65	65		

Further lines, results first:

inhibition [1] [%]	inhibition [2] [%]	pKa at up to 50 µM [3]	logD at 1 h [4]	logD at 1 h [5]	logD at 1 h [6]	solubility at 24 h, 120 µM [7] [µM]	solubility at 24 h, 120 µM [8] [µM]	CHI [9]	CHI [10]	CHI [11]	CHI [12]	IC50 [13] [µM]	solubility ([8]; buffer, pH 5.5, 24 h, 120 µM) [µM]	SMILES
> 100	74.2	3	5.62	-3.18	0.62									Cc1[nH]c(/C=C2\C(=O)Nc3ccc(C(=O)N[C@H](Cc4ccccc4)C(=O)O)cc32)c(C)c1C(=O)N[C@@H](Cc1ccccc1)C(=O)O
71.6	69					20 (≈ 9.75 µg/mL)	< 1	56	68	73	47	3.7		COC(=O)[C@H](Cc1ccccc1)NC(=O)c1ccc2c(c1)/C(=C/c1[nH]c(C)c(C(=O)O)c1C)C(=O)N2
75.4	62.5		3.36	3.36	3.36									COC(=O)CC[C@@H](NC(=O)c1ccc2c(c1)/C(=C/c1[nH]c(C)c(C(=O)N[C@H](CCC(=O)OC)C(=O)OC)c1C)C(=O)N2)C(=O)OC
> 100	90.9	3	4.73	0.33	2.23	≥ 120	< 5	53	54	76	51	2.2		COC(=O)c1ccc2c(c1)/C(=C/c1[nH]c(C)c(C(=O)N[C@@H](Cc3ccccc3)C(=O)O)c1C)C(=O)N2
79.4	19.9					< 1	< 1	79	79	79	79	17.7		COC(=O)CC[C@H](NC(=O)c1ccc2c(c1)/C(=C/c1[nH]c(C)c(C(=O)N[C@@H](Cc3ccccc3)C(=O)OC)c1C)C(=O)N2)C(=O)OC
74.2	25					< 1	< 1	98	98	99	100	10.6		CCOC(=O)c1c(C)[nH]c(/C=C2\C(=O)Nc3ccc(C(=O)N[C@@H](Cc4ccccc4)C(=O)OC)cc32)c1C
> 100	98.7					≥ 120	60 (≈ 37.8 µg/mL)	50	50	68	47			COC(=O)CC[C@H](NC(=O)c1c(C)[nH]c(/C=C2\C(=O)Nc3ccc(C(=O)N[C@@H](Cc4ccccc4)C(=O)O)cc32)c1C)C(=O)OC
> 100	58.6					70 (≈ 44.4 µg/mL)	30 (≈ 19 µg/mL)	59	60	80	57	24.3		COC(=O)[C@H](Cc1ccccc1)NC(=O)c1ccc2c(c1)/C(=C/c1[nH]c(C)c(C(=O)N[C@@H](Cc3ccccc3)C(=O)O)c1C)C(=O)N2
> 100	58.7	3.04	3.62	-0.74	1.16	100 (≈ 63.1 µg/mL)	30 (≈ 18.9 µg/mL)	49	50	67	46			COC(=O)CC[C@H](NC(=O)c1ccc2c(c1)/C(=C/c1[nH]c(C)c(C(=O)N[C@@H](Cc3ccccc3)C(=O)O)c1C)C(=O)N2)C(=O)OC
